33 molecules from ChEMBL document CHEMBL1137134, “Novel thiophenes and analogues with anthelmintic activity against Haemonchus contortus” (Bioorg Med Chem Lett, 2004) can be followed below.

SMILES strings stand for the structures.

Holding throughout (type): functional, organism-based
The test system of assay [1] is Haemonchus contortus. Kind of assay: In vitro anthelmintic activity against Haemonchus contortus after 2 hr of incubation using larval mobility assay. In outline: (§1)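 L3 larvae (30–40/well) incubated with compound at 27 °C for 2 or 24 h, then moved to an insert whose wells have a nylon mesh (40 µm pores) under 2% low-melt agar. After 4 h more, larvae that migrated through the barrier were counted. Primary screen at 100 ppm, with >50% motility inhibition counted as active. EC50 from 2-fold serial dilutions, 200 to 0.2 µM.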

Assay [2] concerns Haemonchus contortus. Kind of assay: In vitro anthelmintic activity against Haemonchus contortus after 24 hr of incubation using larval mobility assay. In a few lines: as §1
In assay [3] the test system is Haemonchus contortus. Briefly: In vitro anthelmintic activity against Haemonchus contortus after 24 hr of incubation using larval mobility assay; NA denotes <50% inhibition of […] at 100 ppm. In a few lines:
(§2)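 H. contortus L3 larvae (30–40/well) exposed to compound at 27 °C for 2 or 24 h, then moved to an insert with a 40 µm nylon mesh under 2% low melt agar. After a further 4 h, larvae that migrated through the barrier were counted. EC50 from 2-fold serial dilutions, 200 to 0.2 µM. Primary screen at 100 ppm, 24 h; >50% motility inhibition counted as active.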

The test system of assay [4] is Haemonchus contortus. Briefly: In vitro anthelmintic activity against Haemonchus contortus after 2 hr of incubation using larval mobility assay; NA denotes <50% inhibition of mortality at 100 ppm. In outline: as §2

As a reminder, the EC50 is the concentration needed to bring the measured effect to its halfway point. Low readings indicate higher potency in that assay, high ones lower potency in that assay.

Consider `CNc1nc(-c2ccccc2)cs1`, for which the EC50 in the assay with Haemonchus contortus [1] was determined as 46 µM; with Haemonchus contortus [2], 65 µM.
Taken in the same sequence, the figures for `CCSc1cc(-c2ccc([N+](=O)[O-])cc2)cs1` were 193 µM and 15 µM.
In the same order, the values of `CCSc1cc(-c2cccnc2)cs1` are 46 µM and 33 µM.
In the case of `CCSc1cc(-c2ccccc2)cs1`, the EC50 result with Haemonchus contortus [3] was “Not Active”.
Still for that read-out and setting: the value for `CSc1nc(-c2ccc(F)cc2)cn1C` was “Not Active”.
Regarding `CSc1scc(-c2ccc(F)cc2)c1Br`, the EC50 in the assay with Haemonchus contortus [1] was more than 200 µM; with Haemonchus contortus [2], 17 µM.
In the same order, the values of `CNc1nc(-c2ccc(F)cc2)cs1` are 98 µM and 64 µM.
Taken in the same sequence, the figures for `CSc1cc(-c2ccc(F)cc2)cs1` were more than 200 µM and 68 µM.
In the same order, the values of `CSc1scc(-c2ccc(F)cc2)c1C#N` are more than 200 µM and 28 µM.
On to `CSc1ccc(-c2ccc(F)cc2)cc1C#N`, for which, in the assay with Haemonchus contortus [3], the EC50 entry is “Not Active”.
Same read-out and setting: the value for `CSc1ccc(-c2ccc(F)cc2)cc1` was “Not Active”.
`CCSc1cc(-c2cccc(C#N)c2)cs1`: the results for the EC50 in the assay with Haemonchus contortus [1] and in the assay on Haemonchus contortus [2] were more than 200 µM and 189 µM, respectively.
In the case of `CCOc1scc(-c2ccc(F)cc2)c1C#N`, the EC50 result with Haemonchus contortus [3] is recorded as “Not Active”.
In the case of `CSc1nc(-c2ccc(F)cc2)c[nH]1`, the EC50 result with Haemonchus contortus [3] was “Not Active”.
Regarding `CS(=O)(=O)c1scc(-c2ccc(F)cc2)c1C#N`, the EC50 entry in the assay on Haemonchus contortus [3] is given as “Not Active”.
As to `CCSc1cc(-c2cccs2)cs1`, the EC50 was more than 200 µM in the assay on Haemonchus contortus [1] and 161 µM in the assay on Haemonchus contortus [2].
In the case of `N#Cc1cscc1-c1ccc(F)cc1`, the EC50 entry in the assay with Haemonchus contortus [3] is given as “Not Active”.
Take `CSc1cccc(-c2ccc(F)cc2)c1`: the 50% effective concentration (EC50) result in the assay on Haemonchus contortus [3] was “Not Active”.
Turning to `CSc1cc(-c2ccc(F)cc2)co1`, in the assay with Haemonchus contortus [3], the EC50 result is given as “Not Active”.
On the same count and under the same terms, the value for `CC(=O)c1cc(-c2ccc(F)cc2)cs1` was “Not Active”.
For `CCSc1c(C#N)c(-c2ccc(F)cc2)cn1C`, the EC50 entry with Haemonchus contortus [3] and in the assay on Haemonchus contortus [4] was “Not Active” each time.
Take `CCc1cc(-c2ccc(F)cc2)cs1`: in the assay with Haemonchus contortus [3], the EC50 result is given as “Not Active”.
Regarding `CNc1scc(-c2ccc(F)cc2)c1C#N`, the EC50 result with Haemonchus contortus [3] is given as “Not Active”.
With `CCSc1nc(-c2ccccc2)cs1`, the EC50 is more than 200 µM in the assay on Haemonchus contortus [1] and 32 µM in the assay with Haemonchus contortus [2].
Taken in the same sequence, the figures for `CSc1nc(-c2ccccc2)cs1` were 82 µM and 190 µM.
In the same order, the values of `CCSc1scc(-c2ccc(F)cc2)c1C#N` are more than 200 µM and 6 µM.
For the molecule `CSc1c(C#N)c(-c2ccc(F)cc2)cn1C`, the EC50 is more than 200 µM in the assay with Haemonchus contortus [1] and 175 µM in the assay on Haemonchus contortus [2].
As to `CCSc1cc(-c2ccc(F)cc2)cs1`, the EC50 with Haemonchus contortus [1] was more than 200 µM; with Haemonchus contortus [2], 12 µM.
Taken in the same sequence, the figures for `CCNc1nc(-c2ccccc2)cs1` were 162 µM and 102 µM.
Take `N#Cc1c(-c2ccc(F)cc2)csc1N`: the concentration for a half-maximal effect (EC50) entry in the assay with Haemonchus contortus [3] is listed as “Not Active”.
In the case of `CSc1scc(-c2ccc(F)cc2)c1[N+](=O)[O-]`, the concentration giving a half-maximal response (EC50) result in the assay with Haemonchus contortus [3] is recorded as “Not Active”.
Take `CCSc1cc(-c2ccc(F)c(F)c2)cs1`: the EC50 in the assay on Haemonchus contortus [1] was more than 200 µM; in the assay on Haemonchus contortus [2], 80 µM.
For the molecule `c1ccc([C@H]2CN3CCSC3=N2)cc1` [LEVAMISOLE], the concentration for a half-maximal effect (EC50) with Haemonchus contortus [1] was 18 µM; with Haemonchus contortus [2] it was 15 µM.
